Measurements from publication PMC5818879 (International Journal of Nanomedicine, 2018).
≈ marks a conversion by molar mass, not a printed value. One block for each compound: values may come before it.

Legend:
HepG2 cells = test: Sulforhodamine B; format: cell-based; conditions: Homo sapiens, HepG2, 48 h
[1] = In vivo oral pharmacokinetic study, plasma HPLC; set-up: species or system albino Wistar rats
Method in brief: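 Albino Wistar rats received free or PLGA-nanoparticle test compound orally at 100 mg/kg. […] was mixed 1:1 with ACN, vortexed, spun, dried at 40°C and reconstituted in ACN. Assay was RP-C18 HPLC (ACN:H2O 9:1, 1 mL/min, 40°C, 230 nm); calibrants 0.01–50.0 µg/mL.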

NDEA-induced HCC [2] = test: NDEA-induced HCC model: body weight, liver weight, tumor incidence; format: in vivo, Wistar albino rats
Method in brief: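 NDEA-induced HCC in male Wistar albino rats (six weeks old, 80–120 g, n=8/group): 100 mg/kg i.p. weekly for 6 weeks. Then free or PLGA-nanoparticle test compound was given at 50 or 100 mg/kg orally, or 5-FU 10 mg/kg i.p., for 15 days; controls got 0.25% CMC 2 mL/kg. Body weight was taken on the first and last days as % gain. Livers were weighed; nodule number and % incidence were counted.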

NDEA-induced HCC [3] = test: NDEA-induced HCC model: oxidative stress parameters in liver tissue; format: in vivo, Wistar albino rats
Method in brief: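 Rats were male Wistar albino (80–120 g, n=8/group) given NDEA 100 mg/kg i.p. weekly for 6 weeks. They then received free or PLGA-nanoparticle test compound at 50 or 100 mg/kg orally, or 5-FU 10 mg/kg i.p., for 15 days. Livers were excised, rinsed in ice-cold saline and stored at −80°C. CAT, SOD, GSH, protein carbonyl and TBARS were assayed in liver tissue.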

NDEA-induced HCC [4] = test: NDEA-induced HCC model: catabolic by-products; format: in vivo, Wistar albino rats; conditions: NDEA rats; 50 and 100 mg/kg orally for 15 days
[5] = system: IL-2, IL-6, IL-10 and IL-1β; format: in vivo, Wistar albino rats; conditions: NDEA rats, ELISA; 50 and 100 mg/kg orally for 15 days
Method in brief: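 Male Wistar albino rats (six weeks old, 80–120 g, n=8/group) got NDEA 100 mg/kg i.p. weekly for 6 weeks. Free or PLGA-nanoparticle test compound followed at 50 or 100 mg/kg orally for 15 days (5-FU 10 mg/kg i.p.; vehicle 0.25% CMC). Excised livers were rinsed in ice-cold saline and kept at −80°C. Hepatic IL-2, IL-6, IL-10 and IL-1β were measured by kit ELISA; mean ± SD.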

caspase-3 and -8 = test: NDEA-induced HCC model: ELISA of caspase-3 and -8 in liver; format: in vivo, Wistar albino rats; conditions: NDEA rats; 50 and 100 mg/kg orally for 15 days
caspase-3 and -8 genes = test: NDEA-induced HCC model: qRT-PCR of caspase-3 and -8 mRNA in liver tissue; format: in vivo, Wistar albino rats; conditions: NDEA rats, 50 and 100 mg/kg orally for 15 days
NDEA-induced HCC [6] = test: NDEA-induced HCC model: histopathology; format: in vivo, Wistar albino rats; conditions: NDEA rats; 50 and 100 mg/kg orally for 15 days
[7] = albino Wistar, rat, po, 100 mg/kg
[8] = oral 100 mg/kg, albino Wistar rats
[9] = NDEA + 50 mg/kg orally for 15 days
[10] = NDEA + 100 mg/kg orally for 15 days
[11] = NDEA + 5-FU 10 mg/kg i.p. for 15 days

GI50 (HepG2 cells): 10 µg/mL (≈ 21.9 µM) | AUC [1, 7]: 134 µg·h/mL | AUC(0-inf) [1, 7]: 134 ± 35.7 µg·h/mL | Cmax [1, 7]: 10300 ± 450 ng/mL | MRT [1, 7]: 12.9 ± 1.35 h | Tmax [1, 7]: 4 h | half-life [1, 7]: 10.7 h | AUMC [1, 8]: 1,724.12 µg·h^2/mL | CL [1, 8]: 0.007 h
Compound: C=C(C)[C@@H]1CC[C@]2(C(=O)O)CC[C@]3(C)[C@H](CC[C@@H]4[C@@]5(C)CC[C@H](O)C(C)(C)[C@@H]5CC[C@]43C)[C@@H]12 [B, Betulinic acid]
Final day body weight (NDEA-induced HCC [2]; [9]): 132.00 ± 4.25 g | Liver weight (NDEA-induced HCC [2]; [9]): 12.78 ± 0.73 g | Tumor incidence no (NDEA-induced HCC [2]; [9]): 19.00±0.97 | Weight variation (NDEA-induced HCC [2]; [9]): 11.00 ± 1.82 g | Final day body weight (NDEA-induced HCC [2]; [10]): 130.00 ± 2.12 g | Liver weight (NDEA-induced HCC [2]; [10]): 12.03 ± 1.25 g | Tumor incidence no (NDEA-induced HCC [2]; [10]): 14.00±1.01 | Weight variation (NDEA-induced HCC [2]; [10]): 12.00 ± 2.93 g | CAT (NDEA-induced HCC [3]; [9]): 5.75±0.27 nM of H2O2/min/µg of protein | GSH (NDEA-induced HCC [3]; [9]): 3.25±0.65 mM/mg of protein | ProC (NDEA-induced HCC [3]; [9]): 0.91±0.02 µM/µg of protein | SOD (NDEA-induced HCC [3]; [9]): 0.19±0.07 U/µg of protein | TBARS (NDEA-induced HCC [3]; [9]): 0.13±0.05 nM of MDA/mg of protein | CAT (NDEA-induced HCC [3]; [10]): 6.81±0.73 nM of H2O2/min/µg of protein | GSH (NDEA-induced HCC [3]; [10]): 3.50±0.32 mM/mg of protein | ProC (NDEA-induced HCC [3]; [10]): 0.76±0.02 µM/µg of protein | SOD (NDEA-induced HCC [3]; [10]): 0.21±0.05 U/µg of protein | TBARS (NDEA-induced HCC [3]; [10]): 0.11±0.04 nM of MDA/mg of protein | Catabolic pigments bilirubin and biliverdin in liver tissue (in words) (NDEA-induced HCC [4]): significant (p<0.001) normalization | Inflammatory cytokines IL-2, IL-6, IL-10, IL-1β (in words) [5]: decreased to a certain extent | Caspase-3 and -8 levels in liver, ELISA (in words) (caspase-3 and -8): ability to elevate the reduced levels of caspase-3 and -8 | Caspase-3 and -8 gene expression, qRT-PCR (in words) (caspase-3 and -8 genes): significantly elevated (p<0.001) the reduced levels of caspase-3 and -8 | Histological changes in liver tissue, H&E (in words) (NDEA-induced HCC [6]): marked improvement in gross microscopic appearance of hepatic tissue

Compound: O=c1[nH]cc(F)c(=O)[nH]1 [Batch 5-FU, 5-fluorouracil, reference compound]
Final day body weight (NDEA-induced HCC [2]; [11]): 125.00 ± 3.15 g | Liver weight (NDEA-induced HCC [2]; [11]): 10.43 ± 1.71 g | Tumor incidence no (NDEA-induced HCC [2]; [11]): 6.00±0.83 | Weight variation (NDEA-induced HCC [2]; [11]): 10.00 ± 1.26 g | CAT (NDEA-induced HCC [3]; [11]): 8.41±0.68 nM of H2O2/min/µg of protein | GSH (NDEA-induced HCC [3]; [11]): 5.04±0.61 mM/mg of protein | ProC (NDEA-induced HCC [3]; [11]): 0.69±0.03 µM/µg of protein | SOD (NDEA-induced HCC [3]; [11]): 0.24±0.09 U/µg of protein | TBARS (NDEA-induced HCC [3]; [11]): 0.09±0.01 nM of MDA/mg of protein
